Reference: ChEMBL document CHEMBL1139013, “Synthesis and biological evaluation of novel 9-substituted-8-hydroxyadenine derivatives as potent interferon inducers” (J Med Chem, 2006)

Key:
[1] = Cmax in ferret at 3 mg/kg, po; assay type: ADME, organism-based, Mustela putorius furo; parameters: dose 3 mg/kg, route oral; conditions: in vivo
In short: (§1)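 Male ferrets, 4 months old, dosed orally with compound suspended in 0.5% sodium carboxymethyl cellulose. Blood (0.5 mL) drawn from jugular vein; serum separated at 1630g, 10 min, 4 °C, stored at -20 °C. Compound concentration measured by HPLC; maximum concentration reported in ng/mL.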

Mustela putorius furo [2] = test: Emetic activities in ferret at 0.3 mg/kg, po; assay type: organism-based; parameters: dose 0.3 mg/kg, route oral; conditions: in vivo
In short: (§2)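 Oral dosing of male ferrets (4 months old) with compound in 0.5% sodium carboxymethyl cellulose vehicle; doses 0.3-30 mg/kg, 5 animals per group. Animals housed singly, video-recorded continuously for 6 h. Tapes scored afterwards for presence or absence of vomiting; reported as number vomiting per group.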

Splenocyte [3] = test: Induction of IFN in C3H/HeJ mouse splenocytes at 10 nM; assay type: functional
In short: (§3)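 Mouse splenocytes are suspended at 2 × 10⁶ cells/mL in MEM with 5% fetal calf serum, penicillin and streptomycin. They are mixed 1:1 with compound (DMSO stock diluted 500-fold in medium) and cultured 18 h at 37 °C in 5% CO₂. Supernatants are filter-sterilized and stored at -80 °C. IFN (IU/mL) is measured by L929/vesicular stomatitis virus bioassay.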

Cynomolgus monkey [4] = test: Induction of IFN in cynomolgus monkey at 1 mg/kg, po; assay type: functional, Macaca fascicularis
Mus musculus [5] = test: Induction of IFN in BALB/c mice at 0.3 mg/kg, po; assay type: functional
Mustela putorius furo [6] = test: Emetic activities in ferret at 30 mg/kg, po; assay type: organism-based; parameters: dose 30 mg/kg, route oral; conditions: in vivo; in short: as §2
Cynomolgus monkey [7] = test: Induction of IFN in cynomolgus monkey at 0.3 mg/kg, po; assay type: functional, Macaca fascicularis
[8] = Cmax in ferret at 30 mg/kg, po; assay type: ADME, organism-based, Mustela putorius furo; parameters: dose 30 mg/kg, route oral; conditions: in vivo; in short: as §1
Mus musculus [9] = test: Induction of IFN in BALB/c mice at 0.1 mg/kg, po; assay type: functional
Splenocyte [10] = test: Induction of IFN in C3H/HeJ mouse splenocytes at 30 nM; assay type: functional; in short: as §3
Cynomolgus monkey [11] = test: Induction of IFN in cynomolgus monkey at 0.1 mg/kg, po; assay type: functional, Macaca fascicularis
Splenocyte [12] = test: Induction of IFN in C3H/HeJ mouse splenocytes at 1 nM; assay type: functional; in short: as §3
Splenocyte [13] = test: Induction of IFN in C3H/HeJ mouse splenocytes at 3 nM; assay type: functional; in short: as §3
Mustela putorius furo [14] = test: Emetic activities in ferret at 3 mg/kg, po; assay type: organism-based; parameters: dose 3 mg/kg, route oral; conditions: in vivo; in short: as §2
Splenocyte [15] = test: Induction of IFN in C3H/HeJ mouse splenocytes at 100 nM; assay type: functional; in short: as §3

SMILES: CCCCNc1nc(N)c2nc(O)n(Cc3ccc(Cl)nc3)c2n1
- Cmax [1]: 20.1 ng/mL
- Activity (Mustela putorius furo [2]): Not Active
- Activity (Splenocyte [3]): 6.8 IU/ml
- Activity (Cynomolgus monkey [4]): 3602 IU/ml
- Activity (Mus musculus [5]): 1826 IU/ml
- Activity (Mustela putorius furo [6]): Not Active
- Activity (Cynomolgus monkey [7]): 19 IU/ml
- Cmax [8]: 275 ng/mL
- Activity (Mus musculus [9]): 811 IU/ml
- Activity (Splenocyte [10]): 2.6 IU/ml
- Activity (Cynomolgus monkey [11]): 0 IU/ml
- Activity (Splenocyte [12]): <0.5 IU/ml
- Activity (Splenocyte [13]): 5.6 IU/ml
- Activity (Mustela putorius furo [14]): Not Active
- Activity (Splenocyte [15]): 1.5 IU/ml

SMILES: CCCCNc1nc(N)c2nc(O)n(Cc3ccc(OC)nc3)c2n1
- Cmax [1]: 109 ng/mL
- Activity (Mustela putorius furo [2]): Not Active
- Activity (Splenocyte [3]): 13.4 IU/ml
- Activity (Cynomolgus monkey [4]): 17422 IU/ml
- Activity (Mus musculus [5]): 1920 IU/ml
- Activity (Mustela putorius furo [6]): Not Active
- Activity (Cynomolgus monkey [7]): 244 IU/ml
- Cmax [8]: 1200 ng/mL
- Activity (Mus musculus [9]): 375 IU/ml
- Activity (Splenocyte [10]): 3 IU/ml
- Activity (Cynomolgus monkey [11]): 3 IU/ml
- Activity (Splenocyte [12]): <0.5 IU/ml
- Activity (Splenocyte [13]): 8.2 IU/ml
- Activity (Mustela putorius furo [14]): Not Active
- Activity (Splenocyte [15]): 1 IU/ml

SMILES: CCCCNc1nc(N)c2nc(O)n(Cc3ccc(C)nc3)c2n1
- Cmax [1]: 20.8 ng/mL
- Activity (Mustela putorius furo [2]): Not Active
- Activity (Splenocyte [3]): 7.8 IU/ml
- Activity (Cynomolgus monkey [4]): 34810 IU/ml
- Activity (Mus musculus [5]): 1891 IU/ml
- Activity (Mustela putorius furo [6]): Not Active
- Activity (Cynomolgus monkey [7]): 591 IU/ml
- Cmax [8]: 1020 ng/mL
- Activity (Mus musculus [9]): 393 IU/ml
- Activity (Splenocyte [10]): 3.7 IU/ml
- Activity (Cynomolgus monkey [11]): 121 IU/ml
- Activity (Splenocyte [12]): <0.5 IU/ml
- Activity (Splenocyte [13]): 4.4 IU/ml
- Activity (Mustela putorius furo [14]): Not Active
- Activity (Splenocyte [15]): 1.4 IU/ml
